# From PubChem BioAssay
# Active and inactive are the calls of the source.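 How the source made its calls, unless noted: active means viability at or below 10% of carrier control in both of two separate runs; inconclusive means viability at or below 10% in only one of the two runs; inactive means the rest.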
# How the values were obtained:
# [1] = reducers of endogenous Her2 protein level, primary screen, SKBR3 breast tumor cells, AlphaScreen, ATP viability (AID 461;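 active means Her2 level under about 52% in both replicate screens, with viability over 70% of control, limit read from the data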;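 on Her2 level: lower value means less Her2 protein in the cells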;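 on viability: percent of carrier control wells set as 100% viability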); settings: 18-24 h, measured here: SKBR3 viability, ATP luminescence, at 10 µM
# [2] = biological target: Receptor tyrosine-protein kinase erbB-2 (Homo sapiens) (UniProt P04626); test: as above; settings: 18-24 h, at 10 µM, stronger effect = lower value
# Receptor tyrosine-protein kinase erbB-2 (Homo sapiens), sequence (P04626 whole entry, looked up): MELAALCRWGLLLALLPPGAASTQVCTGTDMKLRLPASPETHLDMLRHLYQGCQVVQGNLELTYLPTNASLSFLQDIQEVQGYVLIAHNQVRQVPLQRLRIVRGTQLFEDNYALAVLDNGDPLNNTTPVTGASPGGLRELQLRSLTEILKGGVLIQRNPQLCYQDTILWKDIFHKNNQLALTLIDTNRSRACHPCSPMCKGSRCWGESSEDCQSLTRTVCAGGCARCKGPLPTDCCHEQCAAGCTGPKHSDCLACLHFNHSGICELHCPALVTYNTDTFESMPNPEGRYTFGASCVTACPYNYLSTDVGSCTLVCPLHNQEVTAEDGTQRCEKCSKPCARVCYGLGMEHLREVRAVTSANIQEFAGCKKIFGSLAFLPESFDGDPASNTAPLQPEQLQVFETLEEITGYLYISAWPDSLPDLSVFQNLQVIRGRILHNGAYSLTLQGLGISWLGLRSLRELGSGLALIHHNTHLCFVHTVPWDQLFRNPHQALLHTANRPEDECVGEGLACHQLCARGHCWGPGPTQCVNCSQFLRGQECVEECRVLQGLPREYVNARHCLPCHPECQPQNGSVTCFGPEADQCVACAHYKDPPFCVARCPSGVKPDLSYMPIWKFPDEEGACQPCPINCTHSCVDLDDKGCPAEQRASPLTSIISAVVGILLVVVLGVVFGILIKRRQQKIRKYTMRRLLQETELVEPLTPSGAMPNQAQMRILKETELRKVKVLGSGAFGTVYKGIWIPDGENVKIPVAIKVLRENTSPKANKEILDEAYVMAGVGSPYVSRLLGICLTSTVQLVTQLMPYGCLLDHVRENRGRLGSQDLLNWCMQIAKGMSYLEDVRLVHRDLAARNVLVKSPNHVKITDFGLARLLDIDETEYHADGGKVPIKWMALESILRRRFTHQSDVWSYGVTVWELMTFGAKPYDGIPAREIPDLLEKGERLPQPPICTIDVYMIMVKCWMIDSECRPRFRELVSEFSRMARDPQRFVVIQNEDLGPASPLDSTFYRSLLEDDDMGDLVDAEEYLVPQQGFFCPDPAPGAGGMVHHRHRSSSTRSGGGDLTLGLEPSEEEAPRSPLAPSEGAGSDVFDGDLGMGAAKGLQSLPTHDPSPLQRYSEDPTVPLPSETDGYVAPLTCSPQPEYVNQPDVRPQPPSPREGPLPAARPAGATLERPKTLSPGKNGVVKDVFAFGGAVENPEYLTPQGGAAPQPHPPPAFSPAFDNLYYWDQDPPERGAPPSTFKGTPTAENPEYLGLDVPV
# [3] = SK-BR-3 cell growth inhibitors, pilot screen, 24 h, human (AID 572); settings: SK-BR-3 viability, CellTiter-Glo luminescence, at 10 µM, stronger effect = lower value;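 further: compound exposure lasted between 18 and 24 h rather than exactly 24 h; 100% = carrier-treated control wells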
# [4] = HUVEC growth inhibition – cell-based, human, primary screen (AID 575;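 active means viability at or below 30% in both replicate assays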;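 further: 100% = median of untreated cell wells with 0.1% DMSO on each plate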); settings: HUVEC proliferation, CellTiter-Glo luminescence, 72 h; at 10 µM; stronger effect = lower value
# Method in brief: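 Material: primary human umbilical vein endothelial cells / Schedule: 72 h exposure, 37 °C, 5% CO2, 30 min RT equilibration / Signal: ATP-based CellTiter-Glo luminescent read / Read-out basis: percent of median DMSO-control luminescence / Control set: 32 DMSO-only cell-control wells (high), 32 MePR drug-control wells (low) per plate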
# [5] = growth inhibitors of H69AR lung tumor, primary screen, human, duplicate replicates (AID 580;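 active means viability at or under a set limit in both replicates, limit being median viability minus 3 SD, cut at about 48% in these data, passing the limit was not always enough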;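 further: 100% = mean luminescence of untreated wells and 0% = no signal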); settings: H69AR lung tumor cells viability, ATP luminescence, 72 h; at 10 µM; stronger effect = lower value
# [6] = reversal of MRP1-mediated doxorubicin resistance, pilot screen, H69AR cells, doxorubicin co-treatment (AID 601;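 active means viability loss from added drug above about 55%, and viability with drug at most 40%, in both replicates, limit read from the data, passing the limit was not always enough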); settings: CellTiter-Glo, 72 h, at 10 µM; for differential viability (reversal): stronger effect = higher value
# [7] = 384-well plate pilot, post-Golgi transport modulator project, inhibition of yeast transport mutant growth (AID 636; in the data active means inhibition above about 31%); settings: absorbance 615 nm, about 18 h, stronger effect = higher value
# [8] = growth suppression of yeast trafficking mutant, preliminary HTS, modulators of trafficking downstream of Golgi apparatus project, 1536-format plate, OD 615 nm (AID 637; in the data active means inhibition above about 30%); settings: yeast transport mutant growth, absorbance 615 nm, 18 h; stronger effect = higher value
# [9] = H69AR cells + 2 uM doxorubicin, measured here: viability with 2 uM doxorubicin, stronger effect = lower value
# [10] = H69AR cells, compound alone cytotoxicity
SMILES,viability [1] [%],Her2 level [2],viability [3],viability [4],viability [5],differential viability (reversal) ([6]; H69AR cells + 2 uM doxorubicin),"viability [6, 9] [%]","viability [6, 10] [%]",inhibition [7],inhibition [8]
Cc1ccc(-c2nnn(CC(=O)N(Cc3cccs3)C(C(=O)NC(C)(C)C)c3ccc(C)o3)n2)o1 (stereo not given),86.5,96.5% (inactive),86.5% (inactive),93.4% (inactive),79% (inactive),3.37% (inactive),75.7,79,-0.77% (inactive),-5.67% (inactive)
Cc1ccccc1N1OC2C(=O)N(c3ccc(F)cc3)C(=O)C2C1c1ccccn1 (stereo not given),130,116% (inactive),130% (inactive),115% (inactive),91.4% (inactive),9.9% (inactive),81.5,91.4,-5.58% (inactive),-2.86% (inactive)
O=S(=O)(c1ccc2ccccc2c1)N(CC(O)CN1CCOCC1)c1ccccc1 (stereo not given),87,75.5% (inactive),87% (inactive),83.9% (inactive),100% (inactive),19% (inactive),81,100,-5.87% (inactive),-1.13% (inactive)
Cc1ccc(S(=O)(=O)N[C@@H](C)C(=O)N2CCC(C(=O)N3CCC[C@H]3C(=O)O)CC2)cc1,98,100% (inactive),98% (inactive),88.7% (inactive),102% (inactive),8.07% (inactive),93.6,102,-4.4% (inactive),1.31% (inactive)
O=C(Nc1ccc(N2CCOCC2)cc1)c1cc2ccccc2o1,99.5,117% (inactive),99.5% (inactive),109% (inactive),85.7% (inactive),3.15% (inactive),82.6,85.7,-0.26% (inactive),-10.8% (inactive)
C=CCSc1nc(N)c(C(=O)Nc2ccccc2C)cc1C(N)=O,93,121% (inactive),93% (inactive),99.9% (inactive),87.4% (inactive),-2.21% (inactive),89.6,87.4,4.42% (inactive),4.67% (inactive)
O=C(NCN1CCCCC1)c1cnccn1,95.5,86% (inactive),95.5% (inactive),103% (inactive),89.9% (inactive),-16.5% (inactive),106,89.9,-2.47% (inactive),-1.15% (inactive)
COc1ccc(C2=NO[C@@H]3C(=O)N(c4cccc(C)c4C)C(=O)[C@H]23)cc1OC,104,106% (inactive),104% (inactive),97.7% (inactive),91.5% (inactive),-7.95% (inactive),99.5,91.5,4.29% (inactive),-3.49% (inactive)
CCOc1ccc(CSC(CC(=O)O)C(=O)O)cc1 (stereo not given),90,83.5% (inactive),90% (inactive),84.1% (inactive),84.2% (inactive),-2.67% (inactive),86.8,84.2,-3.29% (inactive),0.55% (inactive)
CC(C)(O)C1=NOC(c2ccccc2)C1 (stereo not given),98,108% (inactive),98% (inactive),76.2% (inactive),71.1% (inactive),-14.7% (inactive),85.8,71.1,-2.57% (inactive),1.31% (inactive)
CCN(CC)S(=O)(=O)c1ccc(Cl)c(C(=O)OC)c1,97,93% (inactive),97% (inactive),99% (inactive),95.7% (inactive),4.65% (inactive),91,95.7,-1.87% (inactive),2.9% (inactive)
COc1ccc(S(=O)(=O)NCC(=O)N(CC(=O)NCC2CCCO2)c2ccccc2C)cc1 (stereo not given),123,82% (inactive),123% (inactive),107% (inactive),83.4% (inactive),7.01% (inactive),76.4,83.4,-3.73% (inactive),-0.32% (inactive)
O=C(Nc1ccccc1C(=O)NCC1CCCO1)c1ccco1 (stereo not given),110,89% (inactive),110% (inactive),97.9% (inactive),98.7% (inactive),-1.63% (inactive),100,98.7,-1.71% (inactive),-5.71% (inactive)
O=C(Cc1c(F)cccc1Cl)Nc1ccncc1,92,91.5% (inactive),92% (inactive),97.5% (inactive),86.4% (inactive),-5.46% (inactive),91.9,86.4,-5.2% (inactive),-0.48% (inactive)
COc1ccc(CCNc2nc(N3CCOCC3)nc(N3CCOCC3)n2)cc1OC,81,91% (inactive),81% (inactive),108% (inactive),96.7% (inactive),2.03% (inactive),94.6,96.7,0.4% (inactive),-4.84% (inactive)
CCCCN(CC)CCCNC(=O)CS(=O)(=O)Cc1nc(-c2cccc(OC)c2)oc1C,92,112% (inactive),92% (inactive),80.1% (inactive),97.2% (inactive),10.4% (inactive),86.7,97.2,0.66% (inactive),-11.3% (inactive)
CCOc1ccc(N2CC(C(=O)Nc3cccc(C)c3C)CC2=O)cc1 (stereo not given),118,110% (inactive),118% (inactive),111% (inactive),108% (inactive),12.1% (inactive),95.9,108,-3.47% (inactive),-4.43% (inactive)
Cc1cc(N2CCN(c3ccccn3)CC2)n2nc(C)nc2n1,102,114% (inactive),102% (inactive),90.2% (inactive),87.4% (inactive),-7.31% (inactive),94.7,87.4,-4.23% (inactive),-7% (inactive)
CCOC(=O)C1CCCN(CCCc2ccccc2)C1 (stereo not given),104,91% (inactive),104% (inactive),105% (inactive),90.8% (inactive),3.21% (inactive),87.6,90.8,-5.47% (inactive),-1.9% (inactive)
CC(=O)c1c(NCCc2ccccc2)cc(C)oc1=O,99.5,86% (inactive),99.5% (inactive),119% (inactive),101% (inactive),9.25% (inactive),91.5,101,-2.57% (inactive),-4.83% (inactive)
COc1ccc(NC(=O)CN2CCN(CC(=O)Nc3cc(OC)cc(OC)c3)CC2)cc1,79,96.5% (inactive),79% (inactive),97.8% (inactive),83.1% (inactive),-5.3% (inactive),88.4,83.1,-3.77% (inactive),0.66% (inactive)
Cc1cccc(N2CCN(C(=O)c3cc4c(=O)[nH]c5ccccc5c4n3C)CC2)c1C,72.5,57.5% (inactive),72.5% (inactive),65.5% (inactive),95.9% (inactive),13% (inactive),82.9,95.9,-3.33% (inactive),11% (inactive)
CCOc1ccc(NC(=O)c2ccccc2O)cc1,87.5,87.5% (inactive),87.5% (inactive),90.4% (inactive),101% (inactive),10.1% (inactive),90.5,101,-1.22% (inactive),-2.7% (inactive)
Cn1c(=O)oc2cc(S(=O)(=O)NCCC(=O)N3CCc4ccccc4C3)ccc21,102,87.5% (inactive),102% (inactive),96.6% (inactive),99.3% (inactive),7.68% (inactive),91.6,99.3,-8.36% (inactive),6.19% (inactive)
CC(=O)Nc1c(O)nc(SCC(=O)Nc2nnc(CC(C)C)s2)[nH]c1=O,86.5,99.5% (inactive),86.5% (inactive),98.2% (inactive),93.6% (inactive),-8.89% (inactive),102,93.6,3.2% (inactive),22.4% (inactive)
Cc1nnc(SCC(=O)N2CCC(C(=O)Nc3nccs3)CC2)n1Cc1ccccc1,91.5,80% (inactive),91.5% (inactive),96.2% (inactive),91.5% (inactive),5.37% (inactive),86.1,91.5,-3.87% (inactive),0.33% (inactive)
[O-][n+]1c2ccc3nonc3c2nn1-c1ccccc1Cl,136,124% (inactive),136% (inactive),89.3% (inactive),95.1% (inactive),16.1% (inactive),79,95.1,-0.4% (inactive),-6.45% (inactive)
CCC(C(=O)OCC(=O)Nc1c(C)n(C)n(-c2ccccc2)c1=O)c1ccccc1 (stereo not given),109,83% (inactive),109% (inactive),117% (inactive),87.7% (inactive),6.61% (inactive),81.1,87.7,-4.66% (inactive),-4.76% (inactive)
Cc1ccc(CCNC(=O)C2CCN(S(=O)(=O)c3ccc4c(c3)CCC(=O)N4)CC2)cc1,98.5,100% (inactive),98.5% (inactive),44.2% (inactive),79.9% (inactive),10.6% (inactive),69.3,79.9,-0.67% (inactive),-6.07% (inactive)
